# Results from ChEMBL document CHEMBL1811814, “Synthesis and evaluation of indole, pyrazole, chromone and pyrimidine based conjugates for tumor growth inhibitory activities--development of highly efficacious cytotoxic agents” (Eur J Med Chem, 2010).
# What was measured:
# Type in all cases: functional
# [1] = tested on: HCT-116; experiment: Growth inhibition of human HCT116 cells
# [2] = tested on: HT-29; experiment: Growth inhibition of human HT-29 cells
# [3] = tested on: SF-268; experiment: Growth inhibition of human SF268 cells
# [4] = tested on: U-251; experiment: Growth inhibition of human U251 cells
# [5] = tested on: Malme-3M; experiment: Growth inhibition of human MALME-3M cells
# [6] = tested on: M14; experiment: Growth inhibition of human M14 cells
# [7] = tested on: MDA-MB-435; experiment: Growth inhibition of human MDA-MB-435 cells
# [8] = tested on: UACC-62; experiment: Growth inhibition of human UACC62 cells
# [9] = tested on: OVCAR-5; experiment: Growth inhibition of human OVCAR5 cells
# [10] = tested on: SK-OV-3; experiment: Growth inhibition of human SKOV3 cells
# [11] = tested on: 786-0; experiment: Growth inhibition of human 786-0 cells
# [12] = tested on: A498; experiment: Growth inhibition of human A498 cells
# [13] = tested on: ACHN; experiment: Growth inhibition of human ACHN cells
# [14] = tested on: UO-31; experiment: Growth inhibition of human UO31 cells
# [15] = tested on: PC-3; experiment: Growth inhibition of human PC3 cells
# [16] = tested on: DU-145; experiment: Growth inhibition of human DU145 cells
# [17] = tested on: BT-549; experiment: Growth inhibition of human BT549 cells
# [18] = tested on: T47D; experiment: Growth inhibition of human T47D cells
# [19] = tested on: CCRF-CEM; experiment: Growth inhibition of human CCRF-CEM cells assessed tumor cell growth at 10^-5 M; design: scale not given: the % may be the effect or the level left
# Outline: (§1)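 NCI 60-human-tumor-cell-line panel screen. Each compound was tested at a single concentration of 10^-5 M, and percent growth of tumor cells was recorded for each cell line. Growth inhibition was expressed from these percent-growth values.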
# [20] = tested on: HL-60(TB); experiment: Growth inhibition of human HL-60(TB) cells assessed tumor cell growth at 10^-5 M; design: scale not given: the % may be the effect or the level left
# Outline: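 HL-60(TB), part of the 60-line panel, tested at a single concentration of 10^-5 M. The read-out is percent tumor cell growth relative to untreated growth.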
# [21] = Growth inhibition of human […] cells assessed tumor cell growth at 10^-5 M; design: scale not given: the % may be the effect or the level left; outline: as §1
# [22] = tested on: HOP-62; experiment: Growth inhibition of human HOP62 cells assessed tumor cell growth at 10^-5 M; design: scale not given: the % may be the effect or the level left; outline: as §1
# [23] = tested on: HOP-92; experiment: Growth inhibition of human HOP92 cells assessed tumor cell growth at 10^-5 M; design: scale not given: the % may be the effect or the level left; outline: as §1
# [24] = tested on: NCI-H226; experiment: Growth inhibition of human NCI-H226 cells assessed tumor cell growth at 10^-5 M; design: scale not given: the % may be the effect or the level left; outline: as §1
# [25] = tested on: NCI-H322M; experiment: Growth inhibition of human NCI-H322M cells assessed tumor cell growth at 10^-5 M; design: scale not given: the % may be the effect or the level left; outline: as §1
# [26] = tested on: NCI-H522; experiment: Growth inhibition of human NCI-H522 cells assessed tumor cell growth at 10^-5 M; design: scale not given: the % may be the effect or the level left; outline: as §1
# [27] = tested on: COLO 205; experiment: Growth inhibition of human COLO205 cells assessed tumor cell growth at 10^-5 M; design: scale not given: the % may be the effect or the level left; outline: as §1
# [28] = tested on: HCT-15; experiment: Growth inhibition of human HCT15 cells assessed tumor cell growth at 10^-5 M; design: scale not given: the % may be the effect or the level left; outline: as §1
# [29] = tested on: SF-539; experiment: Growth inhibition of human SF539 cells assessed tumor cell growth at 10^-5 M; design: scale not given: the % may be the effect or the level left; outline: as §1
# [30] = tested on: SNB-75; experiment: Growth inhibition of human SNB75 cells assessed tumor cell growth at 10^-5 M; design: scale not given: the % may be the effect or the level left
# Outline: (§2)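 Single-dose screen at 10^-5 M across the 60 human tumor cell line panel, run to NCI standards. The value is the percent growth of each cell line in the presence of compound. Compounds active at this dose moved on to five-concentration testing (10^-4 to 10^-8 M).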
# [31] = tested on: U-251; experiment: Growth inhibition of human U251 cells assessed tumor cell growth at 10^-5 M; design: scale not given: the % may be the effect or the level left; outline: as §2
# [32] = tested on: SK-MEL-5; experiment: Growth inhibition of human SK-MEL-5 cells assessed tumor cell growth at 10^-5 M; design: scale not given: the % may be the effect or the level left; outline: as §1
# [33] = tested on: UACC-257; experiment: Growth inhibition of human UACC257 cells assessed tumor cell growth at 10^-5 M; design: scale not given: the % may be the effect or the level left; outline: as §2
# [34] = tested on: OVCAR-3; experiment: Growth inhibition of human OVCAR3 cells assessed tumor cell growth at 10^-5 M; design: scale not given: the % may be the effect or the level left; outline: as §1
# [35] = tested on: OVCAR-4; experiment: Growth inhibition of human OVCAR4 cells assessed tumor cell growth at 10^-5 M; design: scale not given: the % may be the effect or the level left; outline: as §1
# [36] = tested on: OVCAR-5; experiment: Growth inhibition of human OVCAR5 cells assessed tumor cell growth at 10^-5 M; design: scale not given: the % may be the effect or the level left; outline: as §1
# [37] = tested on: OVCAR-8; experiment: Growth inhibition of human OVCAR8 cells assessed tumor cell growth at 10^-5 M; design: scale not given: the % may be the effect or the level left; outline: as §1
# [38] = tested on: A498; experiment: Growth inhibition of human A498 cells assessed tumor cell growth at 10^-5 M; design: scale not given: the % may be the effect or the level left; outline: as §1
# [39] = tested on: ACHN; experiment: Growth inhibition of human ACHN cells assessed tumor cell growth at 10^-5 M; design: scale not given: the % may be the effect or the level left; outline: as §1
# [40] = tested on: TK-10; experiment: Growth inhibition of human TK10 cells assessed tumor cell growth at 10^-5 M; design: scale not given: the % may be the effect or the level left; outline: as §2
# [41] = tested on: PC-3; experiment: Growth inhibition of human PC3 cells assessed tumor cell growth at 10^-5 M; design: scale not given: the % may be the effect or the level left; outline: as §1
# [42] = tested on: MCF7; experiment: Growth inhibition of human MCF7 cells assessed tumor cell growth at 10^-5 M; design: scale not given: the % may be the effect or the level left; outline: as §1
# [43] = Growth inhibition of human Hs 578T cells assessed tumor cell growth at 10^-5 M; design: scale not given: the % may be the effect or the level left; outline: as §1
# [44] = tested on: BT-549; experiment: Growth inhibition of human BT549 cells assessed tumor cell growth at 10^-5 M; design: scale not given: the % may be the effect or the level left; outline: as §1
# [45] = tested on: MDA-MB-468; experiment: Growth inhibition of human MDA-MB-468 cells assessed tumor cell growth at 10^-5 M; design: scale not given: the % may be the effect or the level left; outline: as §1
# [46] = tested on: CCRF-CEM; experiment: Growth inhibition of human CCRF-CEM cells
# [47] = tested on: HL-60(TB); experiment: Growth inhibition of human HL-60(TB) cells
# [48] = tested on: K562; experiment: Growth inhibition of human K562 cells
# [49] = tested on: MOLT-4; experiment: Growth inhibition of human MOLT4 cells
# [50] = tested on: SR; experiment: Growth inhibition of human SR cells
# [51] = tested on: A549; experiment: Growth inhibition of human A549 cells
# [52] = tested on: NCI-H226; experiment: Growth inhibition of human NCI-H226 cells
# [53] = tested on: NCI-H23; experiment: Growth inhibition of human NCI-H23 cells
# [54] = read-out: LC50 (the source's name)
smiles,measurement,setting,value
O=C1Nc2ccccc2/C1=C/c1cn(C(=O)c2c(Cl)cccc2Cl)c2ccccc12,GI50,[1],1.6 µM
same,CC50,[1]; [54],6.9 µM
same,GI50,[2],3.8 µM
same,CC50,[2]; [54],54.9 µM
same,GI50,[3],2.4 µM
same,CC50,[3]; [54],57.5 µM
same,GI50,[4],3.4 µM
same,CC50,[4]; [54],54.9 µM
same,GI50,[5],2.6 µM
same,CC50,[5]; [54],58.8 µM
same,GI50,[6],2.3 µM
same,CC50,[6]; [54],33.8 µM
same,GI50,[7],2.2 µM
same,CC50,[7]; [54],51.2 µM
same,GI50,[8],4.9 µM
same,CC50,[8]; [54],61.6 µM
same,GI50,[9],8.9 µM
same,CC50,[9]; [54],> 100 µM
same,GI50,[10],8.3 µM
same,CC50,[10]; [54],> 100 µM
same,GI50,[11],3.3 µM
same,CC50,[11]; [54],91.2 µM
same,GI50,[12],1.2 µM
same,CC50,[12]; [54],21.8 µM
same,GI50,[13],3.1 µM
same,CC50,[13]; [54],> 100 µM
same,GI50,[14],1.1 µM
same,CC50,[14]; [54],48.9 µM
same,GI50,[15],2.4 µM
same,CC50,[15]; [54],> 100 µM
same,GI50,[16],2.7 µM
same,CC50,[16]; [54],46.7 µM
same,GI50,[17],2.4 µM
same,CC50,[17]; [54],37.1 µM
same,GI50,[18],4.1 µM
same,CC50,[18]; [54],> 100 µM
same,Activity,[19],70.5%
same,Activity,[20],72.1%
same,Activity,[21],51.8%
same,Activity,[22],88.7%
same,Activity,[23],49%
same,Activity,[24],48.1%
same,Activity,[25],90.3%
same,Activity,[26],55.3%
same,Activity,[27],41.7%
same,Activity,[28],30.9%
same,Activity,[29],67.4%
same,Activity,[30],54.6%
same,Activity,[31],35.8%
same,Activity,[32],63%
same,Activity,[33],79.1%
same,Activity,[34],43%
same,Activity,[35],50.3%
same,Activity,[36],84.9%
same,Activity,[37],52.3%
same,Activity,[38],52.5%
same,Activity,[39],43.6%
same,Activity,[40],90.7%
same,Activity,[41],41.7%
same,Activity,[42],22.9%
same,Activity,[43],64.6%
same,Activity,[44],51.7%
same,Activity,[45],32.6%
same,GI50,[46],0.34 µM
same,CC50,[46]; [54],> 100 µM
same,GI50,[47],2.4 µM
same,CC50,[47]; [54],> 100 µM
same,GI50,[48],3.1 µM
same,CC50,[48]; [54],> 100 µM
same,GI50,[49],2.8 µM
same,LC50,[49],> 100 µM
same,GI50,[50],2.2 µM
same,CC50,[50]; [54],> 100 µM
same,GI50,[51],3.2 µM
same,CC50,[51]; [54],> 100 µM
same,GI50,[52],7.4 µM
same,CC50,[52]; [54],83.1 µM
same,GI50,[53],4.1 µM
same,LC50 (concentration killing 50% of cells),[53],50.1 µM
